Tests used:
NCI-H23 [1] = assay: Growth inhibition of human NCI-H23 cells assessed as cell growth at 10^-7 M incubated for 48 hrs by sulforhodamine B assay relative to control; format: functional; conditions: NCI-H23, 48 h, read-out: Activity
SK-MEL-28 [2] = assay: Growth inhibition of human SK-MEL-28 cells assessed as cell growth at 10^-6 M incubated for 48 hrs by sulforhodamine B assay relative to control; format: functional; conditions: SK-MEL-28, 48 h, read-out: Activity
MOLT-4 [3] = assay: Cytotoxicity against human MOLT4 cells after 48 hrs by SRB assay; format: functional; conditions: MOLT-4, 48 h
A549 = assay: Cytotoxicity against human A549 cells after 48 hrs by SRB assay; format: functional; conditions: A549, 48 h
Hs-578T = assay: Growth inhibition of human Hs 578T cells assessed as cell growth at 10^-7 M incubated for 48 hrs by sulforhodamine B assay relative to control; format: functional; conditions: read-out: Activity
CCRF-CEM [4] = assay: Growth inhibition of human CCRF-CEM cells assessed as cell growth at 10^-6 M incubated for 48 hrs by sulforhodamine B assay relative to control; format: functional; conditions: read-out: Activity
SK-MEL-28 [5] = assay: Growth inhibition of human SK-MEL-28 cells assessed as cell growth at 10^-5 M incubated for 48 hrs by sulforhodamine B assay relative to control; format: functional; conditions: SK-MEL-28, 48 h, read-out: Activity
M14 = assay: Growth inhibition of human M14 cells assessed as cell growth at 10^-6 M incubated for 48 hrs by sulforhodamine B assay relative to control; format: functional; conditions: M14, 48 h, read-out: Activity
CCRF-CEM [6] = assay: Antiproliferative activity against human CEM cells after 72 hrs by Coulter counter method; format: functional, cell-based
Method in brief: (§1)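 Cell count assay in 96-well microtiter plates; (5–7.5) × 10⁴ tumor cells per well plus test compound. Cells proliferated at 37 °C in humidified CO₂-controlled atmosphere, 48 h for murine leukemia L1210, 72 h for human lymphocytic CEM and cervix carcinoma HeLa. Counted by Coulter counter; IC₅₀ is the concentration that inhibits proliferation by 50%.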

SW-620 = assay: Growth inhibition of human SW620 cells assessed as cell growth at 10^-8 M incubated for 48 hrs by sulforhodamine B assay relative to control; format: functional; conditions: SW-620, 48 h, read-out: Activity
KM12 [7] = assay: Cytotoxicity against human KM12 cells after 48 hrs by SRB assay; format: functional; conditions: KM12, 48 h
MOLT-4 [8] = assay: Growth inhibition of human MOLT4 cells assessed as cell growth at 10^-6 M incubated for 48 hrs by sulforhodamine B assay relative to control; format: functional; conditions: MOLT-4, 48 h, read-out: Activity
NCI-H23 [9] = assay: Growth inhibition of human NCI-H23 cells assessed as cell growth at 10^-5 M incubated for 48 hrs by sulforhodamine B assay relative to control; format: functional; conditions: NCI-H23, 48 h, read-out: Activity
SF-295 = assay: Growth inhibition of human SF295 cells assessed as cell growth at 10^-6 M incubated for 48 hrs by sulforhodamine B assay relative to control; format: functional; conditions: SF-295, 48 h, read-out: Activity
SN12C = assay: Growth inhibition of human SN12C cells assessed as cell growth at 10^-5 M incubated for 48 hrs by sulforhodamine B assay relative to control; format: functional; conditions: read-out: Activity
RXF 393 = assay: Cytotoxicity against human RXF393 cells after 48 hrs by SRB assay; format: functional; conditions: RXF 393, 48 h
UACC-257 = assay: Growth inhibition of human UACC257 cells assessed as cell growth at 10^-7 M incubated for 48 hrs by sulforhodamine B assay relative to control; format: functional; conditions: UACC-257, 48 h, read-out: Activity
NCI-H23 [10] = assay: Growth inhibition of human NCI-H23 cells assessed as cell growth at 10^-8 M incubated for 48 hrs by sulforhodamine B assay relative to control; format: functional; conditions: NCI-H23, 48 h, read-out: Activity
U-251 = assay: Growth inhibition of human U251 cells assessed as cell growth at 10^-8 M incubated for 48 hrs by sulforhodamine B assay relative to control; format: functional; conditions: U-251, 48 h, read-out: Activity
COLO 205 = assay: Growth inhibition of human COLO205 cells assessed as cell growth at 10^-5 M incubated for 48 hrs by sulforhodamine B assay relative to control; format: functional; conditions: COLO 205, 48 h, read-out: Activity
SF-268 = assay: Cytotoxicity against human SF268 cells after 48 hrs by SRB assay; format: functional; conditions: SF-268, 48 h
ACHN = assay: Growth inhibition of human ACHN cells assessed as cell growth at 10^-7 M incubated for 48 hrs by sulforhodamine B assay relative to control; format: functional; conditions: read-out: Activity
CCRF-CEM [11] = assay: Growth inhibition of human CCRF-CEM cells assessed as cell growth at 10^-5 M incubated for 48 hrs by sulforhodamine B assay relative to control; format: functional; conditions: read-out: Activity
HeLa = assay: Antiproliferative activity against human HeLa cells after 72 hrs by Coulter counter method; format: functional, cell-based; method in brief: as §1
KM12 [12] = assay: Growth inhibition of human KM12 cells assessed as cell growth at 10^-6 M incubated for 48 hrs by sulforhodamine B assay relative to control; format: functional; conditions: KM12, 48 h, read-out: Activity
NCI-H226 = assay: Growth inhibition of human NCI-H226 cells assessed as cell growth at 10^-6 M incubated for 48 hrs by sulforhodamine B assay relative to control; format: functional; conditions: NCI-H226, 48 h, read-out: Activity
NCI/ADR-RES [13] = assay: Cytotoxicity against human NCI-ADR-RES cells after 48 hrs by SRB assay; format: functional
SK-MEL-5 = assay: Growth inhibition of human SK-MEL-5 cells assessed as cell growth at 10^-6 M incubated for 48 hrs by sulforhodamine B assay relative to control; format: functional; conditions: SK-MEL-5, 48 h, read-out: Activity
BT-549 = assay: Growth inhibition of human BT549 cells assessed as cell growth at 10^-6 M incubated for 48 hrs by sulforhodamine B assay relative to control; format: functional; conditions: BT-549, 48 h, read-out: Activity
SK-OV-3 = assay: Growth inhibition of human SKOV3 cells assessed as cell growth at 10^-7 M incubated for 48 hrs by sulforhodamine B assay relative to control; format: functional; conditions: SK-OV-3, 48 h, read-out: Activity
NCI/ADR-RES [14] = assay: Growth inhibition of human NCI/ADR-RES cells assessed as cell growth at 10^-4 M incubated for 48 hrs by sulforhodamine B assay relative to control; format: functional; conditions: read-out: Activity
HCC 2998 = assay: Growth inhibition of human HCC2998 cells assessed as cell growth at 10^-6 M incubated for 48 hrs by sulforhodamine B assay relative to control; format: functional; conditions: HCC 2998, 48 h, read-out: Activity
[15] = read-out: pLC50 (the source's name) (converted)

## C#C[C@@]1(O)[C@@H](CO)O[C@@H](n2ccc3c(N)ncnc32)[C@@H]1O
NCI-H23 [1]
  growth at 0.1 µM: 93%
SK-MEL-28 [2]
  growth at 1 µM: 94%
MOLT-4 [3]; read-out: LC50 (the source's name)
  CC50: > 100 µM
MOLT-4 [3]; read-out: TGI
  TGI: > 100 µM
MOLT-4 [3]; read-out: pGI50 (converted)
  GI50: 0.617 µM
MOLT-4 [3]; read-out: pTGI (converted)
  TGI: > 100 µM
A549; read-out: TGI
  TGI: > 100 µM
A549; read-out: pGI50 (converted)
  GI50: 1.32 µM
A549; [15]
  CC50: > 100 µM
A549; read-out: pTGI (converted)
  TGI: > 100 µM
Hs-578T
  growth at 0.1 µM: 100%
CCRF-CEM [4]
  growth at 1 µM: 70%
SK-MEL-28 [5]
  growth at 10 µM: 21%
M14
  growth at 1 µM: 73%
CCRF-CEM [6]
  IC50: 0.71 µM
SW-620
  growth at 0.01 µM: 72%
KM12 [7]; read-out: TGI
  TGI: 10.9 µM
KM12 [7]; [15]
  CC50: 91.2 µM
KM12 [7]; read-out: pTGI (converted)
  TGI: 11 µM
MOLT-4 [8]
  growth at 1 µM: 38%
NCI-H23 [9]
  growth at 10 µM: -32%
SF-295
  growth at 1 µM: 74%
SN12C
  growth at 10 µM: -31%
RXF 393; read-out: TGI
  TGI: 4.6 µM
RXF 393; read-out: pGI50 (converted)
  GI50: 1.91 µM
RXF 393; [15]
  CC50: 12.9 µM
RXF 393; read-out: pTGI (converted)
  TGI: 4.57 µM
UACC-257
  growth at 0.1 µM: 105%
NCI-H23 [10]
  growth at 0.01 µM: 95%
U-251
  growth at 0.01 µM: 102%
COLO 205
  growth at 10 µM: -54%
SF-268; read-out: TGI
  TGI: 26.1 µM
SF-268; read-out: pGI50 (converted)
  GI50: 2.34 µM
SF-268; [15]
  CC50: > 100 µM
SF-268; read-out: pTGI (converted)
  TGI: 26.3 µM
ACHN
  growth at 0.1 µM: 101%
CCRF-CEM [11]
  growth at 10 µM: 14%
HeLa
  IC50: 0.88 µM
KM12 [12]
  growth at 1 µM: 67%
NCI-H226
  growth at 1 µM: 92%
NCI/ADR-RES [13]; read-out: TGI
  TGI: 7.28 µM
NCI/ADR-RES [13]; read-out: pGI50 (converted)
  GI50: 0.794 µM
NCI/ADR-RES [13]; [15]
  CC50: > 100 µM
NCI/ADR-RES [13]; read-out: pTGI (converted)
  TGI: 7.24 µM
SK-MEL-5
  growth at 1 µM: 85%
BT-549
  growth at 1 µM: 80%
SK-OV-3
  growth at 0.1 µM: 92%
NCI/ADR-RES [14]
  growth at 100 µM: -9%
HCC 2998
  growth at 1 µM: 74%

— ChEMBL document CHEMBL4270599, “Synthesis of a 3'-C-ethynyl-β-d-ribofuranose purine nucleoside library: Discovery of C7-deazapurine analogs as potent antiproliferative nucleosides” (Eur J Med Chem, 2018)
